Data from ChEMBL document CHEMBL1121824, “1-Aryl-3-azabicyclo[3.1.0]hexanes, a new series of nonnarcotic analgesic agents” (1981).

Assays:
Assay type in all cases: functional
Rattus norvegicus [1] = assay: Analgesic activity was measured using inflamed rat paw pressure threshold method expressed as ED50 (sc)
Method in brief: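 Paw-pressure threshold in rats, left hind paw injected with 0.1 mL 20% brewers' yeast; threshold recorded 2 h post-yeast. Compound given subcutaneously in normal saline at times set by duration of action. Positive = ≥100% threshold rise; ED50 with 95% confidence limits via Finney linear arc sine transformation.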

Rattus norvegicus [2] = assay: Analgesic activity was assessed for inflamed rat-paw reversal of abnormal (three legged) gait expressed as ED50 (sc)
Method in brief: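 Yeast (brewers') injected into plantar surface of left hind paw; gait scored 0–2 at 3 h. Rats scoring 2 received compound subcutaneously in normal saline; postdrug scores taken at set intervals. ≥50% gait reduction counted positive; ED50 = dose lowering score 2 to 1 in 50% of rats.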

Rattus norvegicus [3] = assay: Analgesic activity for inflamed rat-paw reversal of abnormal (three legged) gait expressed as ED50 (po).
Method in brief: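 Rats given brewers' yeast in plantar surface of left hind paw; 3 h later gait scored 0 (normal) to 2 (maximal abnormal). Rats scoring 2 dosed orally in 2% starch suspension with 5% PEG 400 and Tween 80; gait rescored at set intervals. ED50 = dose reducing score from 2 to 1 in 50% of rats.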

Rattus norvegicus [4] = assay: Analgesic activity was measured using inflamed rat paw pressure threshold method expressed as ED50 (po)
Method in brief: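 Modified Randall–Selitto: left hind paw sensitised with 0.1 mL 20% aqueous brewers' yeast, pressure-pain threshold read 2 h after yeast. Oral dosing in 2% starch/5% PEG 400/Tween 80, timed to peak effect. ≥100% threshold elevation positive; ED50 (dose giving this in 50% of rats) with 95% limits by Finney arc sine method.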

Mus musculus = assay: Analgesic activity was measured using mouse anti-writhing method expressed as ED50 (po)
Method in brief: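 Mice in pairs; writhing induced by intraperitoneal phenyl-p-quinone 1 mg/kg. Compound given orally in 2% starch suspension with 5% PEG 400 and a drop of Tween 80.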

[5] = Rattus norvegicus, po, read-out: ED50
[6] = Mus musculus, po, read-out: ED50

Structure (SMILES) | ED50 (Rattus norvegicus [3]; [5]) | ED50 (Rattus norvegicus [4]; [5]) | ED50 (Mus musculus; [6]) | also measured
Cl.Oc1cccc(C23CNCC2C3)c1 (stereo not given) |  |  |  | ED50 (Rattus norvegicus [1]): > 25 mg/kg; ED50 (Rattus norvegicus [2]): 16 mg/kg
Cl.FC(F)(F)c1ccc(C23CNCC2C3)cc1 (stereo not given) | 38 mg/kg | 40 mg/kg | > 100 mg/kg | 
CC(C)c1ccc(C23CNCC2C3)cc1.Cl (stereo not given) |  |  | 30 mg/kg | ED50 (Rattus norvegicus [1]): > 25 mg/kg; ED50 (Rattus norvegicus [2]): 9 mg/kg
COc1cccc(C23CC2CN(C)C3)c1.Cl (stereo not given) | > 100 mg/kg |  |  | 
Cl.Clc1cccc(C23CNCC2C3)c1 (stereo not given) | > 50 mg/kg | 50 mg/kg | 34 mg/kg | 
CN1CC2CC2(c2ccc(Cl)cc2)C1.Cl (stereo not given) | > 50 mg/kg | 60 mg/kg | < 100 mg/kg | 
COc1ccc(C23CNCC2C3)cc1.Cl (stereo not given) | 24 mg/kg | 49 mg/kg | 4 mg/kg | 
COc1ccc(C23CNCC2C3)cc1Br.Cl (stereo not given) | > 25 mg/kg |  |  | 
Cl.Fc1ccc(C23CNCC2C3)cc1 (stereo not given) | > 50 mg/kg | 14 mg/kg | 34 mg/kg | 
Cl.FC(F)(F)c1cc(C23CNCC2C3)ccc1Cl (stereo not given) | 177 mg/kg |  |  | 
COc1cccc(C23CNCC2C3)c1.Cl (stereo not given) | 177 mg/kg |  |  | 
Cl.Fc1cccc(C23CNCC2C3)c1 (stereo not given) | > 50 mg/kg | 67 mg/kg | 21 mg/kg | 
Cl.Oc1ccc(C23CNCC2C3)cc1 (stereo not given) | > 200 mg/kg |  |  | 
Cl.Clc1ccc(C23CNCC2C3)cc1Cl (stereo not given) | 141 mg/kg |  |  | 
CCCCCCc1ccc(C23CNCC2C3)cc1.Cl (stereo not given) | > 50 mg/kg |  |  | 
Cc1ccccc1C12CNCC1C2.Cl (stereo not given) | > 50 mg/kg |  | > 50 mg/kg | 
CCOc1ccc(C23CNCC2C3)cc1.Cl (stereo not given) | 29 mg/kg |  |  | 
CC(C)(C)c1ccc(C23CNCC2C3)cc1.Cl (stereo not given) | > 200 mg/kg |  |  | 
Cc1cccc(C23CNCC2C3)c1.Cl (stereo not given) | > 50 mg/kg | 25 mg/kg | 18 mg/kg | 
Cc1ccc(C23CC2CN(CC2CC2)C3)cc1.Cl (stereo not given) | > 50 mg/kg |  |  | 

Structure (SMILES) | ED50 (Rattus norvegicus [3]; [5]) | ED50 (Rattus norvegicus [4]; [5]) | ED50 (Mus musculus; [6]) | also measured
C=CCN1CC2CC2(c2ccc(C)cc2)C1.Cl (stereo not given) | > 50 mg/kg |  |  | 
Cc1ccc(C23CC2CN(C)C3)cc1.Cl (stereo not given) | 20 mg/kg | 24 mg/kg | 16 mg/kg | 
Brc1ccc(C23CNCC2C3)cc1.Cl (stereo not given) | 141 mg/kg |  |  | 
CN1CC2CC2(c2cccc(O)c2)C1.Cl (stereo not given) | > 50 mg/kg |  | > 50 mg/kg | ED50 (Rattus norvegicus [1]): 25 mg/kg
Cl.Clc1ccccc1C12CNCC1C2 (stereo not given) | > 100 mg/kg |  |  | 
CCc1ccc(C23CNCC2C3)cc1.Cl (stereo not given) | 13 mg/kg | 25 mg/kg | 24 mg/kg | 
CCCCCCN1CC2CC2(c2ccc(C)cc2)C1.Cl (stereo not given) | > 50 mg/kg |  |  | 
Cl.FC(F)(F)c1cccc(C23CNCC2C3)c1 (stereo not given) | 28 mg/kg | 50 mg/kg | 29 mg/kg | 
Cl.c1ccc(C23CNCC2C3)cc1 (single isomer, unassigned; (+)) |  |  |  | ED50 (Rattus norvegicus [3]): 125 mg/kg; ED50 (Rattus norvegicus [4]): 79 mg/kg
Cl.c1ccc(C23CNCC2C3)cc1 (single isomer, unassigned; (-)) |  |  |  | ED50 (Rattus norvegicus [3]): >200 mg/kg; ED50 (Rattus norvegicus [4]): 43 mg/kg; ED50 (Mus musculus): <50 mg/kg
Cc1ccc(C23CNCC2C3)cc1.Cl (single isomer, unassigned; (-)) [BICIFADINE HYDROCHLORIDE] |  |  |  | ED50 (Rattus norvegicus [3]): >200 mg/kg; ED50 (Rattus norvegicus [4]): >25 mg/kg
Cl.Clc1ccc(C23CNCC2C3)cc1 (stereo in doubt; 2a) |  |  |  | ED50 (Rattus norvegicus [3]): 31 mg/kg; ED50 (Rattus norvegicus [4]): 21 mg/kg; ED50 (Mus musculus): 21 mg/kg
Cc1ccc(C23CNCC2C3)cc1.Cl (stereo in doubt; 2b) [BICIFADINE HYDROCHLORIDE] |  |  | 13 mg/kg | ED50 (Rattus norvegicus [3]): 18 mg/kg; ED50 (Rattus norvegicus [2]): 4 mg/kg; ED50 (Rattus norvegicus [4]): 11 mg/kg
Cl.c1ccc(C23CNCC2C3)cc1 (stereo in doubt; 2c) |  | 71 mg/kg | < 100 mg/kg | ED50 (Rattus norvegicus [3]): 70 mg/kg
Cc1ccc(C23CNCC2C3)cc1.Cl (stereo in doubt; 2v) [BICIFADINE HYDROCHLORIDE] |  |  |  | ED50 (Rattus norvegicus [3]): 17 mg/kg; ED50 (Rattus norvegicus [4]): <25 mg/kg
Cl.Clc1ccc(C23CNCC2C3)cc1 (stereo in doubt; 2x) |  |  |  | ED50 (Rattus norvegicus [3]): 25 mg/kg; ED50 (Rattus norvegicus [4]): 13 mg/kg; ED50 (Mus musculus): 19 mg/kg
Cl.Clc1ccc(C23CNCC2C3)cc1 (stereo in doubt; 2y (-)) |  |  |  | ED50 (Rattus norvegicus [3]): 150 mg/kg; ED50 (Rattus norvegicus [4]): >50 mg/kg; ED50 (Mus musculus): <100 mg/kg
CC(=O)Oc1ccccc1C(=O)O [ASPIRIN] | 74 mg/kg | 150 mg/kg | 29 mg/kg | 
COc1ccc2c3c1O[C@H]1[C@@H](O)C=C[C@H]4[C@@H](C2)N(C)CC[C@@]341.COc1ccc2c3c1O[C@H]1[C@@H](O)C=C[C@H]4[C@@H](C2)N(C)CC[C@@]341.O.O=P(O)(O)O.O=P(O)(O)O [CODEINE PHOSPHATE] | 51 mg/kg | 43 mg/kg | 9 mg/kg | 
